In ChEMBL document CHEMBL1129608, “Phosphodiester amidates of allenic nucleoside analogues: anti-HIV activity and possible mechanism of action” (J Med Chem, 1996):

Columns and labels:
[1] = Kinetic hydrolysis catalyzed by pig liver esterase at pH 1.2; format: ADME, Sus scrofa
[2] = Kinetic hydrolysis catalyzed by pig liver esterase at pH 7.4 and 37 degree C; format: ADME, Sus scrofa
Outline: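 Substrate at 2.2 × 10⁻³ M in 0.02 M Na₂HPO₄, pH 7.4, with pig liver esterase (200 units per 1 mL), stirred at 37 °C. Aliquots were taken at set times and analysed by reverse-phase C18 HPLC (water–CH₃CN gradient) to follow loss of substrate and give the half-life.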

[3] = Kinetic hydrolysis catalyzed by pig liver esterase at pH 9.8; format: ADME, Sus scrofa
[4] = tested on: L1210 (Mus musculus); experiment: Compound was evaluated for the inhibitory activity in a clonogenic assay with murine leukemia L1210 cells
[5] = tested on: ATH-8 cell line; experiment: Compound was evaluated for the inhibition of replication and cytopathic effect of HIV-1 in ATH8 cells; format: functional, cell-based, Homo sapiens
Outline: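 ATH8 (CD4+) cells, 2 × 10⁵, were exposed to HIV-1 LAI (500 TCID50) for 45 min and then cultured with compound. Total viable cells were counted on day 7. Percent protection was calculated as viable cells (infected plus drug minus infected alone) divided by (uninfected minus infected alone) × 100. Cytotoxicity was 100 × (1 − viable cells with drug / viable cells alone).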

[6] = tested on: ATH-8 cell line; experiment: Compound was evaluated for the cytotoxicity in ATH8 cells; conditions: Homo sapiens
[7] = tested on: L1210; experiment: Compound was evaluated for the clonogenic assay with murine leukemia L1210 cells; format: functional; conditions: Mus musculus, read-out: ID50 (the source's name)

| SMILES | half-life [1] | half-life [2] | half-life [3] | ID50 [4] | EC50 ([5]; ath-8) | IC50 [6] | EC50 ([5]; Homo sapiens, ATH-8) | IC50 [7] |
| --- | --- | --- | --- | --- | --- | --- | --- | --- |
| COC(=O)C(C)NP(=O)(OCC=C=Cn1cnc2c(N)ncnc21)Oc1ccccc1 (stereo in doubt; 2a) | 24.4 h | 8.5 h | 2.52 h | > 300000 nM | 880 nM | – | – | – |
| Nc1ncnc2c1ncn2C=C=CCO | – | – | – | – | – | 3000 nM | 14000 nM | 150000 nM |
| COC(=O)C(C)NP(=O)(OCC=C=Cn1cnc2c(N)ncnc21)Oc1ccccc1 (stereo in doubt; 4a) | – | – | – | – | 210 nM | – | – | – |
